In the RNAGym collection of RNA variant scans (doi:10.1038/s41586-018-0170-7):

B1: tRNA (parent)
chain: GUUCCGUUGGCGUAAUGGUAACGCGUCUCCCUCCUAAGGAGAAGACUGCGGGUUCGAGUCCCGUACGGAACG

Variants of: B1
Experiment: yeast fitness, log relative to wild type (ln ratio); higher = fitter; tRNA-Arg(CCU), competitive growth, 37 C, 1 M NaCl
In short: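 For each genotype, fitness is defined as the natural log of its generation number over the wild type's. The tRNA-Arg(CCU) variant library was on a HIS3 centromeric plasmid in BY4742 with the chromosomal gene removed, and pools were first grown 4 generations in SC-HIS at 30 °C and then ~6.5 generations (~26.5 h) in SC-HIS 1M NaCl at 37 °C. Generations were calculated from OD-scaled log2 output/input frequency, weighted by inverse variance across replicates, using counts from 125 bp paired-end Illumina sequencing.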

Variant	yeast fitness (ln)
G1A U2C A43C C66U A70G C71U	-0.272
G1A U2C C27U A43C A70G C71U	-0.0249
G1A U2C C27U A43C A70G	-0.0774
G1A U2C C27U A43C A70U	-0.111
G1A U2C C46U C66U A69G A70U	-0.152
G1A U2C C46U C66U A69G A70G	-0.127
G1A G6U C27U C66U A70G C71U	-0.38
G1A G6U C27U C66A	-0.254
G1A G6U C27U C66U	-0.29
G1A G6U C46U	-0.0505
G1A G6U C27U A43C C46U C66U A69G A70U C71U	-0.565
G1A U2C C46U A69G A70U C71U	-0.257
G1A G6U C27U A43C C46U C66U A69G A70U	-0.452
G1A G6U C27U A43C C46U C66U A69G A70G	-0.353
G1A U2C A43C A69G A70G	-0.151
G1A U2C A43C A69G A70U	-0.0414
G1A G6U C27U C46U C66A A70G	-0.233
G1A G6U C27U C46U C66A A70U	-0.249
G1A U2C C27U C66U A70U C71U	-0.256
G1A U2C C27U C66U	-0.191
G1A G6U C27U A43C C66U A70G C71U	-0.415
G1A U2C A43C C66U A69G A70G C71U	-0.287
G1A U2C C27U A69G A70U	-0.0698
G1A U2C C27U A69G A70G	-0.209

Variant	yeast fitness (ln)
G1A U2C C27U A69G A70U C71U	-0.351
G1A G6U C27U A43C C66U A69G A70G C71U	-0.497
G1A G6U C27U C66A A69G A70G C71U	-0.31
G1A U2C A43C A70U C71U	-0.278
G1A U2C A43C A70G	-0.0553
G1A U2C A43C A70U	-0.108
G1A G6U C27U C66U A70U C71U	-0.461
G1A G6U C46U A69G A70G C71U	-0.216
G1A U2C C27U C46U C66U A69G A70G C71U	-0.174
G1A G6U C27U A43C C46U C66A A70G	-0.319
G1A G6U C27U A43C C46U C66A A70U	-0.359
G1A U2C C27U A43C	-0.0395
G1A G6U C71U	-0.481
G1A G6U C27U A43C C46U C66U A69G C71U	-0.423
G1A G6U C46U A69G C71U	-0.297
G1A G6U C27U C66U A69G A70U C71U	-0.45
G1A U2C C27U A70G C71U	-0.0348
G1A G6U C46U C66A A70G C71U	-0.0299
G1A U2C C46U C66U A69G A70G C71U	-0.0168
G1A G6U C27U C66A A69G A70U C71U	-0.223
G1A G6U C66U A69G A70G C71U	-0.273
G1A U2C C27U A43C C66A A70U C71U	-0.331
G1A G6U C27U C46U C66U A70G	-0.234
G1A G6U C27U C46U C66U A70U	-0.29

Variant	yeast fitness (ln)
G1A U2C C66U C71U	-0.189
G1A G6U C27U C46U C66A A70G C71U	-0.23
G1A G6U C46U C66U A69G A70G C71U	-0.216
G1A U2C C27U A43C C46U A69G A70U C71U	-0.215
G1A U2C C66A A70U	-0.0191
G1A U2C C27U	-0.0512
G1A G6U C27U A43C C66A A70G C71U	-0.411
G1A G6U C46U C66A	-0.0835
G1A G6U C46U C66U	-0.0919
G1A U2C C46U A69G A70G C71U	0.00686
G1A U2C C27U A43C C46U C71U	-0.178
G1A U2C C27U A43C C66U A70U	-0.179
G1A G6U C27U A43C C66A C71U	-0.498
G1A G6U C27U A70U C71U	-0.335
G1A G6U C46U C66U A69G A70G	-0.205
G1A G6U C46U C66U A69G A70U	-0.251
G1A G6U C46U A69G A70U	-0.0951
G1A G6U C46U A69G A70G	-0.203
G1A G6U C27U C46U C66A A69G A70U C71U	-0.37
G1A U2C C46U C66U A70G C71U	-0.01
G1A G6U C27U A70U	-0.232
G1A G6U C27U A70G	-0.277
G1A U2C C27U A43C C46U C66A C71U	-0.24
G1A U2C C27U A43C A69G C71U	-0.173

Variant	yeast fitness (ln)
G1A U2C A43C C66U A69G A70U C71U	-0.279
G1A U2C C46U A69G A70G	-0.029
G1A U2C C46U A69G A70U	-0.016
G1A G6U C27U C46U C66U A69G A70G	-0.28
G1A G6U C27U C46U C66U A69G A70U	-0.454
G1A U2C C46U C66A A70U C71U	-0.0833
G1A U2C C27U C46U A70U	-0.127
G1A U2C C27U C46U A70G	-0.0417
G1A G6U C27U C46U A70U C71U	-0.278
G1A U2C C27U C46U C66A A70U C71U	-0.15
G1A G6U C46U A70G	-0.173
G1A G6U C46U A70U	-0.14
G1A U2C C27U A43C C46U A69G A70G C71U	-0.0168
G1A G6U C27U C46U C66U A69G C71U	-0.595
G1A U2C C46U A70G C71U	0.000912
G1A G6U C27U C66U A70G	-0.391
G1A G6U C27U C66U A70U	-0.274
G1A G6U C66U A70G C71U	-0.272
G1A U2C A69G A70G	-0.0537
G1A U2C A69G A70U	-0.00637
G1A G6U C66U A69G A70U C71U	-0.525
G1A U2C C27U C46U A69G A70G C71U	-0.0376
G1A U2C A69G A70G C71U	-0.0058
G1A G6U C46U C66U A70G C71U	-0.277

Variant	yeast fitness (ln)
G1A U2C C46U C66A A70G C71U	-0.124
G1A G6U C27U A43C C46U C71U	-0.212
G1A G6U C27U C46U C66U A70G C71U	-0.302
G1A G6U C27U A43C C46U C66A C71U	-0.138
G1A U2C C46U C66U A70G	-0.129
G1A U2C C46U C66U A70U	-0.0818
G1A G6U C27U A43C C66U A69G C71U	-0.258
G1A U2C A43C C66U A70G	-0.161
G1A U2C A43C C66U A70U	-0.169
G1A G6U C66A A70G	-0.196
G1A G6U C66A A70U	-0.0574
G1A U2C C27U A43C C46U C66A A70G C71U	-0.16
G1A G6U C27U C66U A69G A70G C71U	-0.386
G1A U2C C27U A43C C46U C66A A69G A70G C71U	-0.158
G1A U2C C27U A43C C66U A69G A70U C71U	-0.397
G1A G6U C27U C46U C66U A69G A70U C71U	-0.4
G1A G6U C27U C46U C66A	-0.32
G1A G6U C27U C46U C66U	-0.313
G1A G6U C46U C66U A70U C71U	-0.298
G1A G6U C27U A69G A70U C71U	-0.505
G1A U2C C27U A43C C46U A70U C71U	-0.221
G1A G6U C27U C46U A70G	-0.191
G1A G6U C27U C46U A70U	-0.274
G1A G6U C66A A70G C71U	-0.0373

Variant	yeast fitness (ln)
G1A G6U C66A	-0.0927
G1A G6U C66U	-0.126
G1A U2C A43C C46U C66A A70G C71U	-0.0667
G1A U2C C27U A43C C46U C66A A70U C71U	-0.27
G1A G6U C27U A43C C46U C66A A69G A70U C71U	-0.426
G1A U2C C27U C46U C66U A69G A70U	-0.184
G1A U2C C27U C46U C66U A69G A70G	-0.11
G1A G6U C27U A43C C66A A70G	-0.33
G1A G6U C27U A43C C66A A70U	-0.264
G1A G6U C27U C46U C66U A69G A70G C71U	-0.388
G1A G6U C46U C66U A69G A70U C71U	-0.441
G1A G6U C66A A69G C71U	-0.032
G1A G6U C27U A43C C46U C66U A70G C71U	-0.596
G1A U2C C27U A70U C71U	-0.288
G1A G6U C66A A69G A70U C71U	-0.432
G1A U2C A43C C46U A70G C71U	-0.00628
G1A G6U C27U C46U C66U A70U C71U	-0.438
G1A U2C A43C A69G A70G C71U	-0.0094
G1A U2C C27U A43C A69G A70G C71U	-0.0597
G1A U2C C46U C66U A70U C71U	-0.175
G1A G6U C27U C46U A69G A70G C71U	-0.335
G1A G6U C46U C66A A69G C71U	-0.041
G1A U2C C27U A43C C46U C66U C71U	-0.241
G1A G6U C27U A43C C46U C66U C71U	-0.364

Variant	yeast fitness (ln)
G1A U2C C27U A69G C71U	-0.131
G1A U2C A43C C46U C66A A70U C71U	-0.134
G1A G6U C27U C46U A70G C71U	-0.262
G1A U2C C27U A43C C46U C66U	-0.161
G1A G6U C27U A43C C66A A69G A70U C71U	-0.281
G1A G6U C46U A70G C71U	-0.227
G1A U2C C66U A69G A70G C71U	-0.055
G1A G6U C27U C46U C71U	-0.239
G1A U2C C27U C46U C66U A70G	-0.242
G1A U2C C27U C46U C66U A70U	-0.0209
G1A G6U C66A C71U	0.00231
G1A U2C C46U A70U C71U	-0.0299
G1A G6U C27U C66A A70G	-0.228
G1A G6U C27U C66A A70U	-0.407
G1A U2C C27U A43C C46U C66U A70U C71U	-0.297
G1A U2C G6A	0.00615
G1A U2C C27U A43C C66U A70U C71U	-0.244
G1A G6U C27U A70G C71U	-0.352
G1A U2C C27U C46U C66U A70G C71U	-0.0522
G1A G6U C66A A69G A70U	-0.0798
G1A G6U C46U C66A A69G A70U C71U	-0.341
G1A U2C C27U C66U C71U	-0.33
G1A G6U C27U A43C C66U A70G	-0.609
